In ChEMBL document CHEMBL1151448, “Comparative antianaerobic activities of doripenem determined by MIC and time-kill analysis” (2008):
Converted amounts (≈) assume the structure as drawn.

Experiments:
Type in all cases: functional
Bacteroides fragilis [1] = assay: Antimicrobial activity against beta lactamase-positive Bacteroides fragilis isolated from intra-abdominal infection and pelvic inflammatory disease patients after 48 hrs by agar dilution method
Summary of the method: (§1)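 CLSI agar dilution on brucella blood agar supplemented with laked sheep blood, hemin and vitamin K. Inocula of about 1 × 10^5 CFU/spot were applied by Steers replicator, and plates were incubated 48 h at 35°C in an anaerobic glove box. MIC was the concentration giving marked growth reduction versus the anaerobic control plate. QC strains were included each run, and β-lactamase was detected by Cefinase disk.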

[2] = test system: Bacteroides thetaiotaomicron; assay: Antimicrobial activity against beta lactamase-positive Bacteroides thetaiotaomicron isolated from intra-abdominal infection and pelvic inflammatory disease patients after 48 hrs by agar dilution method; summary of the method: as §1
Bacteroides fragilis [3] = assay: Antimicrobial activity against beta lactamase-positive Bacteroides fragilis isolated from intra-abdominal infection and pelvic inflammatory disease patients after 48 hrs by time kill analysis
Summary of the method: (§2)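 The MIC was read by inspecting macrodilution time-kill tubes. Vials held prereduced brucella broth with 5% laked horse blood cells, hemin 5 μg/ml and vitamin K1 1 μg/ml. Final inoculum was 10^6–10^7 CFU/ml, prepared inside the anaerobe chamber. Vials were incubated 48 h at 35°C in a shaking water bath.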

[4] = test system: Bacteroides thetaiotaomicron; assay: Antimicrobial activity against beta lactamase-positive Bacteroides thetaiotaomicron isolated from intra-abdominal infection and pelvic inflammatory disease patients after 48 hrs by time kill analysis; summary of the method: as §2
Prevotella intermedia [5] = assay: Antimicrobial activity against beta lactamase-positive Prevotella intermedia isolated from intra-abdominal infection and pelvic inflammatory disease patients after 48 hrs by time kill analysis; summary of the method: as §2
Finegoldia magna [6] = assay: Antimicrobial activity against beta lactamase-positive Finegoldia magna isolated from intra-abdominal infection and pelvic inflammatory disease patients after 48 hrs by time kill analysis; summary of the method: as §2
Fusobacterium nucleatum [7] = assay: Antimicrobial activity against beta lactamase-positive Fusobacterium nucleatum isolated from intra-abdominal infection and pelvic inflammatory disease patients after 48 hrs by time kill analysis; summary of the method: as §2
Clostridium perfringens [8] = assay: Antimicrobial activity against Clostridium perfringens isolated from intra-abdominal infection and pelvic inflammatory disease patients after 48 hrs by time kill analysis
Summary of the method: (§3)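 Macrodilution in prereduced brucella broth with 5% laked horse blood cells, 5 μg/ml hemin and 1 μg/ml vitamin K1. Final inoculum 10^6 to 10^7 CFU/ml, prepared inside the anaerobe chamber. Vials incubated 48 h at 35°C in a shaking water bath. MIC read by inspecting the time-kill tubes, alongside an antibiotic-free growth control.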

Clostridioides difficile [9] = assay: Antimicrobial activity against Clostridium difficile isolated from intra-abdominal infection and pelvic inflammatory disease patients after 48 hrs by time kill analysis; summary of the method: as §3
Bacteroides ovatus = assay: Antimicrobial activity against beta lactamase-positive Bacteroides ovatus isolated from intra-abdominal infection and pelvic inflammatory disease patients after 48 hrs by agar dilution method; summary of the method: as §1
Phocaeicola vulgatus = assay: Antimicrobial activity against beta lactamase-positive Bacteroides vulgatus isolated from intra-abdominal infection and pelvic inflammatory disease patients after 48 hrs by agar dilution method; summary of the method: as §1
[10] = test system: Parabacteroides distasonis; assay: Antimicrobial activity against beta lactamase-positive Bacteroides distasonis isolated from intra-abdominal infection and pelvic inflammatory disease patients after 48 hrs by agar dilution method; summary of the method: as §1
Prevotella bivia = assay: Antimicrobial activity against beta lactamase-positive Prevotella bivia isolated from intra-abdominal infection and pelvic inflammatory disease patients after 48 hrs by agar dilution method; summary of the method: as §1
Prevotella disiens = assay: Antimicrobial activity against beta lactamase-positive Prevotella disiens isolated from intra-abdominal infection and pelvic inflammatory disease patients after 48 hrs by agar dilution method; summary of the method: as §1
Prevotella intermedia [11] = assay: Antimicrobial activity against beta lactamase-positive Prevotella intermedia isolated from intra-abdominal infection and pelvic inflammatory disease patients after 48 hrs by agar dilution method; summary of the method: as §1
Prevotella nigrescens = assay: Antimicrobial activity against beta lactamase-positive Prevotella nigrescens isolated from intra-abdominal infection and pelvic inflammatory disease patients after 48 hrs by agar dilution method; summary of the method: as §1
[12] = test system: Prevotella melaninogenica; assay: Antimicrobial activity against beta lactamase-positive Prevotella melaninogenica isolated from intra-abdominal infection and pelvic inflammatory disease patients after 48 hrs by agar dilution method; summary of the method: as §1
Prevotella denticola = assay: Antimicrobial activity against beta lactamase-positive Prevotella denticola isolated from intra-abdominal infection and pelvic inflammatory disease patients after 48 hrs by agar dilution method; summary of the method: as §1
Prevotella corporis = assay: Antimicrobial activity against beta lactamase-positive Prevotella corporis isolated from intra-abdominal infection and pelvic inflammatory disease patients after 48 hrs by agar dilution method; summary of the method: as §1
Prevotella buccae = assay: Antimicrobial activity against beta lactamase-positive Prevotella buccae isolated from intra-abdominal infection and pelvic inflammatory disease patients after 48 hrs by agar dilution method; conditions: Segatella buccae; summary of the method: as §1
[13] = test system: Porphyromonas asaccharolytica; assay: Antimicrobial activity against Porphyromonas asaccharolyticus isolated from intra-abdominal infection and pelvic inflammatory disease patients after 48 hrs by agar dilution method; summary of the method: as §1
Porphyromonas gingivalis = assay: Antimicrobial activity against Porphyromonas gingivalis isolated from intra-abdominal infection and pelvic inflammatory disease patients after 48 hrs by agar dilution method; summary of the method: as §1
Porphyromonas levii = assay: Antimicrobial activity against Porphyromonas levii isolated from intra-abdominal infection and pelvic inflammatory disease patients after 48 hrs by agar dilution method; summary of the method: as §1
Fusobacterium nucleatum [14] = assay: Antimicrobial activity against beta lactamase-positive Fusobacterium nucleatum isolated from intra-abdominal infection and pelvic inflammatory disease patients after 48 hrs by agar dilution method; summary of the method: as §1
[15] = test system: Fusobacterium necrophorum; assay: Antimicrobial activity against Fusobacterium necrophorum isolated from intra-abdominal infection and pelvic inflammatory disease patients after 48 hrs by agar dilution method; summary of the method: as §1
Fusobacterium varium = assay: Antimicrobial activity against Fusobacterium varium isolated from intra-abdominal infection and pelvic inflammatory disease patients after 48 hrs by agar dilution method; summary of the method: as §1
Fusobacterium mortiferum = assay: Antimicrobial activity against beta lactamase-positive Fusobacterium mortiferum isolated from intra-abdominal infection and pelvic inflammatory disease patients after 48 hrs by agar dilution method; summary of the method: as §1
Finegoldia magna [16] = assay: Antimicrobial activity against Finegoldia magna isolated from intra-abdominal infection and pelvic inflammatory disease patients after 48 hrs by agar dilution method; summary of the method: as §1
Parvimonas micra = assay: Antimicrobial activity against Micromonas micros isolated from intra-abdominal infection and pelvic inflammatory disease patients after 48 hrs by agar dilution method; summary of the method: as §1
[17] = test system: Peptostreptococcus anaerobius; assay: Antimicrobial activity against Peptostreptococcus anaerobius isolated from intra-abdominal infection and pelvic inflammatory disease patients after 48 hrs by agar dilution method; summary of the method: as §1
Anaerococcus prevotii = assay: Antimicrobial activity against Anaerococcus prevotii isolated from intra-abdominal infection and pelvic inflammatory disease patients after 48 hrs by agar dilution method; summary of the method: as §1
Anaerococcus tetradius = assay: Antimicrobial activity against Anaerococcus tetradius isolated from intra-abdominal infection and pelvic inflammatory disease patients after 48 hrs by agar dilution method; summary of the method: as §1
[18] = test system: Peptoniphilus asaccharolyticus; assay: Antimicrobial activity against Peptoniphilus asaccharolyticus isolated from intra-abdominal infection and pelvic inflammatory disease patients after 48 hrs by agar dilution method; summary of the method: as §1
Clostridium perfringens [19] = assay: Antimicrobial activity against Clostridium perfringens isolated from intra-abdominal infection and pelvic inflammatory disease patients after 48 hrs by agar dilution method
Summary of the method: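 CLSI agar dilution on brucella blood agar supplemented with laked sheep blood, hemin and vitamin K. Inoculum about 1 × 10^5 CFU/spot, applied by Steers replicator. Plates incubated 48 h at 35°C in an anaerobic glove box. MIC is the concentration giving marked growth reduction versus the anaerobic control plate. Standard QC strains included in each run.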

Clostridioides difficile [20] = assay: Antimicrobial activity against Clostridium difficile isolated from intra-abdominal infection and pelvic inflammatory disease patients after 48 hrs by agar dilution method; summary of the method: as §1
[Clostridium] innocuum = Antimicrobial activity against Clostridium innocuum isolated from intra-abdominal infection and pelvic inflammatory disease patients after 48 hrs by agar dilution method; summary of the method: as §1
Thomasclavelia ramosa = assay: Antimicrobial activity against Clostridium ramosum isolated from intra-abdominal infection and pelvic inflammatory disease patients after 48 hrs by agar dilution method; summary of the method: as §1
[21] = test system: Paraclostridium bifermentans; assay: Antimicrobial activity against Clostridium bifermentans isolated from intra-abdominal infection and pelvic inflammatory disease patients after 48 hrs by agar dilution method; summary of the method: as §1
[22] = test system: Enterocloster clostridioformis; assay: Antimicrobial activity against Clostridium clostridioforme isolated from intra-abdominal infection and pelvic inflammatory disease patients after 48 hrs by agar dilution method; summary of the method: as §1
[23] = test system: Paeniclostridium sordellii; assay: Antimicrobial activity against Clostridium sordellii isolated from intra-abdominal infection and pelvic inflammatory disease patients after 48 hrs by agar dilution method; conditions: Paraclostridium sordellii; summary of the method: as §1
[24] = test system: Clostridium paraputrificum; assay: Antimicrobial activity against Clostridium paraputrificum isolated from intra-abdominal infection and pelvic inflammatory disease patients after 48 hrs by agar dilution method; summary of the method: as §1
Clostridium cadaveris = assay: Antimicrobial activity against Clostridium cadaveris isolated from intra-abdominal infection and pelvic inflammatory disease patients after 48 hrs by agar dilution method; summary of the method: as §1

## Cc1ncc([N+](=O)[O-])n1CCO [METRONIDAZOLE]
Bacteroides fragilis [1]
  MIC50: 1 µg/mL (≈ 5.84 µM)
  MIC90: 1 µg/mL (≈ 5.84 µM)
[2]
  MIC50: 1 µg/mL (≈ 5.84 µM)
  MIC90: 1 µg/mL (≈ 5.84 µM)
Bacteroides fragilis [3]
  MIC: 2 µg/mL (≈ 11.7 µM)
[4]
  MIC: 1 µg/mL (≈ 5.84 µM)
Prevotella intermedia [5]
  MIC: 0.5 µg/mL (≈ 2.92 µM)
Finegoldia magna [6]
  MIC: 1 µg/mL (≈ 5.84 µM)
Fusobacterium nucleatum [7]
  MIC: 0.016 µg/mL (≈ 0.0935 µM)
Clostridium perfringens [8]
  MIC: 2 µg/mL (≈ 11.7 µM)
Clostridioides difficile [9]
  MIC: 0.5 µg/mL (≈ 2.92 µM)
Bacteroides ovatus
  MIC50: 1 µg/mL (≈ 5.84 µM)
  MIC90: 2 µg/mL (≈ 11.7 µM)
Phocaeicola vulgatus
  MIC50: 0.5 µg/mL (≈ 2.92 µM)
  MIC90: 1 µg/mL (≈ 5.84 µM)
[10]
  MIC: 1 µg/mL (≈ 5.84 µM)
  MIC50: 1 µg/mL (≈ 5.84 µM)
  MIC90: 1 µg/mL (≈ 5.84 µM)
Prevotella bivia
  MIC50: 2 µg/mL (≈ 11.7 µM)
  MIC90: 2 µg/mL (≈ 11.7 µM)
Prevotella disiens
  MIC: 0.5 µg/mL (≈ 2.92 µM)
  MIC50: 0.5 µg/mL (≈ 2.92 µM)
  MIC90: 2 µg/mL (≈ 11.7 µM)
Prevotella intermedia [11]
  MIC50: 0.5 µg/mL (≈ 2.92 µM)
  MIC90: 2 µg/mL (≈ 11.7 µM)
Prevotella nigrescens
  MIC50: 0.5 µg/mL (≈ 2.92 µM)
  MIC90: 1 µg/mL (≈ 5.84 µM)
[12]
  MIC50: 0.5 µg/mL (≈ 2.92 µM)
  MIC90: 1 µg/mL (≈ 5.84 µM)
Prevotella denticola
  MIC50: 0.5 µg/mL (≈ 2.92 µM)
  MIC90: 1 µg/mL (≈ 5.84 µM)
Prevotella corporis
  MIC50: 0.5 µg/mL (≈ 2.92 µM)
  MIC90: 1 µg/mL (≈ 5.84 µM)
Prevotella buccae
  MIC50: 1 µg/mL (≈ 5.84 µM)
  MIC90: 1 µg/mL (≈ 5.84 µM)
[13]
  MIC: ≤ 0.125 µg/mL
Porphyromonas gingivalis
  MIC: ≤ 0.125 µg/mL
Porphyromonas levii
  MIC: ≤ 0.125 µg/mL
Fusobacterium nucleatum [14]
  MIC: ≤ 0.125 µg/mL
  MIC50: ≤ 0.125 µg/mL
  MIC90: ≤ 0.125 µg/mL
[15]
  MIC: ≤ 0.125 µg/mL
  MIC50: ≤ 0.125 µg/mL
  MIC90: ≤ 0.125 µg/mL
Fusobacterium varium
  MIC50: 0.25 µg/mL (≈ 1.46 µM)
  MIC90: 0.5 µg/mL (≈ 2.92 µM)
Fusobacterium mortiferum
  MIC: ≤ 0.125 µg/mL
  MIC50: ≤ 0.125 µg/mL
  MIC90: ≤ 0.125 µg/mL
Finegoldia magna [16]
  MIC50: 0.5 µg/mL (≈ 2.92 µM)
  MIC90: 1 µg/mL (≈ 5.84 µM)
Parvimonas micra
  MIC50: 0.25 µg/mL (≈ 1.46 µM)
  MIC90: 0.5 µg/mL (≈ 2.92 µM)
[17]
  MIC50: 0.5 µg/mL (≈ 2.92 µM)
  MIC90: 1 µg/mL (≈ 5.84 µM)
Anaerococcus prevotii
  MIC: 0.25 µg/mL (≈ 1.46 µM)
Anaerococcus tetradius
  MIC50: 2 µg/mL (≈ 11.7 µM)
[18]
  MIC50: 1 µg/mL (≈ 5.84 µM)
  MIC90: 1 µg/mL (≈ 5.84 µM)
Clostridium perfringens [19]
  MIC50: 1 µg/mL (≈ 5.84 µM)
  MIC90: 2 µg/mL (≈ 11.7 µM)
Clostridioides difficile [20]
  MIC50: 0.5 µg/mL (≈ 2.92 µM)
  MIC90: 0.5 µg/mL (≈ 2.92 µM)
[Clostridium] innocuum
  MIC50: 1 µg/mL (≈ 5.84 µM)
Thomasclavelia ramosa
  MIC50: 2 µg/mL (≈ 11.7 µM)
[21]
  MIC: 0.25 µg/mL (≈ 1.46 µM)
[22]
  MIC: ≤ 0.125 µg/mL
[23]
  MIC: 0.5 µg/mL (≈ 2.92 µM)
[24]
  MIC: 0.5 µg/mL (≈ 2.92 µM)
Clostridium cadaveris
  MIC: 0.25 µg/mL (≈ 1.46 µM)
